Residue numbers refer to the chain shown, from its start. Each block holds one compound with its values, some of them ahead of it.
Assays:
AIRE–PHD1 wild type [1] = target: AIRE–PHD1 wild type (UniProt O43918); experiment: NMR titration
AIRE–PHD1 wild type [2] = target: AIRE–PHD1 wild type (UniProt O43918); experiment: ITC
AIRE–PHD1 wild type [3] = target: AIRE–PHD1 wild type (UniProt O43918); experiment: other fluorescence titration
AIRE–PHD1 = experiment: Histone pull-down after EDTA treatment; conditions: 50 mM EDTA, overnight 4 °C prior to histone binding
In short: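 AIRE–PHD1 expressed as a glutathione-S-transferase (GST) fusion and incubated with whole histones. Bound H3 detected by western blot with anti-H3; GST-PHD protein visualised by Coomassie staining.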

AIRE–PHD1 V301M = target: T1, AIRE–PHD1 V301M (Homo sapiens, UniProt O43918, V301M); experiment: Tryptophan fluorescence titration, AIRE-PHD1 V301M; assay type: binding
T1 sequence (O43918 296-343 V301M limits assumed): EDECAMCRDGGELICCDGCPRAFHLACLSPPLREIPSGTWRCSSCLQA
In short: (§1)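 Tryptophan fluorescence spectroscopy titration of AIRE–PHD1 point mutants with histone H3 peptides: H3K4me0 for all; D297A also with H3K4me3. Dissociation constants were derived from the titrations. ND denotes binding too weak to quantify reliably.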

AIRE–PHD1 D297A [4] = target: T2, AIRE–PHD1 D297A (Homo sapiens, UniProt O43918, D297A); experiment: Tryptophan fluorescence titration, AIRE-PHD1 D297A; assay type: binding
T2 sequence (O43918 290-349 D297A): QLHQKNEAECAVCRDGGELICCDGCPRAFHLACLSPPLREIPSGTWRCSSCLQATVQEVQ
In short: as §1

AIRE–PHD1 C311Y = target: T3, AIRE–PHD1 C311Y (Homo sapiens, UniProt O43918, C311Y); experiment: Tryptophan fluorescence titration, AIRE-PHD1 C311Y; assay type: binding
T3 sequence (O43918 296-343 C311Y limits assumed): T1 sequence (O43918 296-343 V301M limits assumed) with M6V, C16Y
In short: as §1

AIRE–PHD1 D297A [5] = target: T2, AIRE–PHD1 D297A; experiment: Isothermal titration calorimetry, AIRE-PHD1 D297A; assay type: binding
AIRE–PHD1 WT [6] = target: AIRE–PHD1 WT (Homo sapiens, UniProt O43918); experiment: Tryptophan fluorescence titration, AIRE-PHD1 wild type; assay type: binding
AIRE–PHD1 D312A [7] = target: T4, AIRE–PHD1 D312A (Homo sapiens, UniProt O43918, D312A); experiment: Isothermal titration calorimetry, AIRE-PHD1 D312A; assay type: binding
T4 sequence (O43918 296-343 D312A limits assumed): T1 sequence (O43918 296-343 V301M limits assumed) with M6V, D17A
In short: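 ITC of H3K4me0 (histone H3, non-methylated K4) peptide binding to the AIRE–PHD1 D312A mutant. Sequential heat pulses were integrated, corrected for heat of dilution, and fit to a single-site binding model by nonlinear least squares to give N, Kd, ΔH and ΔS. ND denotes binding too weak to quantify reliably.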

AIRE–PHD1 D312A [8] = target: T4, AIRE–PHD1 D312A; experiment: Tryptophan fluorescence titration, AIRE-PHD1 D312A; assay type: binding
In short: as §1

AIRE–PHD1 WT [9] = target: T5, AIRE–PHD1 WT (Homo sapiens, UniProt O43918); experiment: biochemical; assay type: binding
T5 sequence (O43918 293-349 limits assumed): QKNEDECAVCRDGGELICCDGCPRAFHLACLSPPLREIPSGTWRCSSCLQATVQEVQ

maximum average chemical shift change (AIRE–PHD1 wild type [1]): 0.9 p.p.m.
Compound: histone H3 N-terminal peptide H3K4me0 (NMR, fluorescence, ITC)

Kd (AIRE–PHD1 wild type [2]): 55.6 µM | Kd (AIRE–PHD1 wild type [3]): 21.4 µM
Compound: histone H3 N-terminal peptide H3K4me1 (NMR, fluorescence, ITC)

effect on H3 binding, in words (AIRE–PHD1): greatly reduced
Compound: O=C(O)CN(CCN(CC(=O)O)CC(=O)O)CC(=O)O [EDTA]

Kd (AIRE–PHD1 V301M): 6.8 ± 0.4 µM | Kd (AIRE–PHD1 D297A [4]): 173 ± 18.6 µM | Kd (AIRE–PHD1 C311Y): > 500 µM | Kd (AIRE–PHD1 D297A [5]): 147 ± 6.1 µM | Kd (AIRE–PHD1 WT [6]): 4.7 ± 0.8 µM | Kd (AIRE–PHD1 D312A [7]): > 714 µM | Kd (AIRE–PHD1 D312A [8]): > 500 µM | Kd (AIRE–PHD1 WT [9]): 6.5 ± 0.2 µM
Compound: C[C@H](N)C(=O)N[C@@H](CCCNC(=N)N)C(=O)N[C@H](C(=O)N[C@@H](CCCCN)C(=O)N[C@@H](CCC(N)=O)C(=O)N[C@H](C(=O)N[C@@H](C)C(=O)N[C@@H](CCCNC(=N)N)C(=O)N[C@@H](CCCCN)C(=O)N[C@@H](CO)C(=O)O)[C@@H](C)O)[C@@H](C)O [H3K4me0]

Kd (AIRE–PHD1 wild type [2]): 714 µM | Kd (AIRE–PHD1 wild type [3]): > 500 µM
Compound: histone H3 N-terminal peptide H3K4me2 (NMR, fluorescence, ITC)
